Laboratory results reported in ChEMBL document CHEMBL1275435, “A naturally occurring proline-to-alanine amino acid change in Fks1p in Candida parapsilosis, Candida orthopsilosis, and Candida metapsilosis accounts for reduced echinocandin susceptibility” (Antimicrob Agents Chemother, 2008).
In brackets after ≈: the same amount, converted by molar mass. *1 amine or outer side, *2 acyl side, *3 side chain or, on linkers, in order; H or OH if unused. Where a SMILES comes first, the peptide text is derived from it. Bridges are numbered along the chain shown (N, C = ends). [ ]: non-standard residue; d: D form. The star is where a group is joined. hTyr(3S-OH,4S-OH,3'-OSO3H) = N[C@H](C(=O)O)[C@H](O)[C@@H](O)c1ccc(O)c(OS(=O)(=O)O)c1; Orn(4R-OH,5R-OH) = O=C([C@H](C[C@@H](O)[C@@H](O)N[*:3])N[*:1])[*:2]; Pro(3S-OH,4S-Me) = C[C@H]1CN[C@H](C(=O)O)[C@H]1O; X1 = CCCCCOc1ccc(-c2cc(-c3ccc(C(=O)*)cc3)no2)cc1; Gln(3R-OH) = NC(=O)C[C@@H](O)[C@H](N)C(=O)O; Hyp = O=C(O)[C@@H]1C[C@@H](O)CN1

Legend:
[1] = Inhibition of Candida parapsilosis H5 glucan synthase assessed as [3H]UDPG incorporation
Outline: (§1)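 Cells were grown with vigorous shaking at 30°C to early stationary phase in YPD. Membrane GS was partially purified by product entrapment, using 10-fold more cells for low-activity strains. The polymerization assay was started by adding GS, with drug serially diluted from 0.01 to 10,000 ng/ml. Reactions ran 60 min at 25°C and were stopped on ice. IC50 came from sigmoidal variable-slope fits, as arithmetic means ± SD of three repetitions on three days.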

Candida albicans [2] = assay: Antifungal activity against Candida albicans Sc5314 by CLSI method; assay type: functional
[3] = Inhibition of Candida metapsilosis 960161 glucan synthase assessed as [3H]UDPG incorporation; outline: as §1
Nakaseomyces glabratus [4] = assay: Antifungal activity against Candida glabrata T51916 by CLSI method; assay type: functional
[5] = Inhibition of Candida albicans ATCC 90028 glucan synthase assessed as [3H]UDPG incorporation; outline: as §1
Candida albicans [6] = assay: Antifungal activity against Candida albicans ATCC 90028 by CLSI method; assay type: functional
Candida metapsilosis [7] = assay: Antifungal activity against Candida metapsilosis 960161 by CLSI method; assay type: functional; conditions: Lodderomyces metapsilosis
[8] = Inhibition of Candida parapsilosis ATCC 22019 glucan synthase by assessed as [3H]UDPG incorporation; outline: as §1
[9] = Inhibition of Candida glabrata ATCC 90030 glucan synthase assessed as [3H]UDPG incorporation; design: species or system Nakaseomyces glabratus; outline: as §1
Candida albicans [10] = assay: Antifungal activity against Candida albicans M122 by CLSI method; assay type: functional
Saccharomyces cerevisiae [11] = assay: Antifungal activity against FKS1 deficient Saccharomyces cerevisiae BY4742 by CLSI method; assay type: functional
[12] = Inhibition of Saccharomyces cerevisiae BY4742 glucan synthase assessed as [3H]UDPG incorporation; outline: as §1
[13] = Inhibition of Candida orthopsilosis 981224 glucan synthase assessed as [3H]UDPG incorporation; outline: as §1
Nakaseomyces glabratus [14] = assay: Antifungal activity against Candida glabrata ATCC 90030 by CLSI method; assay type: functional
Candida metapsilosis [15] = assay: Antifungal activity against Candida metapsilosis am-2006-0113 by CLSI method; assay type: functional; conditions: Lodderomyces metapsilosis
Candida parapsilosis [16] = assay: Antifungal activity against Candida parapsilosis H4 by CLSI method; assay type: functional; conditions: Lodderomyces parapsilosis
[17] = Inhibition of Saccharomyces cerevisiae BY4742-FKS1P649A mutant glucan synthase assessed as [3H]UDPG incorporation; outline: as §1
Candida orthopsilosis [18] = assay: Antifungal activity against Candida orthopsilosis 981224 by CLSI method; assay type: functional; conditions: Lodderomyces orthopsilosis
[19] = Inhibition of Candida albicans M122 glucan synthase assessed as [3H]UDPG incorporation; outline: as §1
Candida parapsilosis [20] = assay: Antifungal activity against Candida parapsilosis H5 by CLSI method; assay type: functional; conditions: Lodderomyces parapsilosis
[21] = Inhibition of Candida metapsilosis am-2006-0113 glucan synthase assessed as [3H]UDPG incorporation; outline: as §1
[22] = Inhibition of Candida albicans ATCC 36082 glucan synthase assessed as [3H]UDPG incorporation; outline: as §1
Saccharomyces cerevisiae [23] = assay: Antifungal activity against Saccharomyces cerevisiae BY4742 by CLSI method; assay type: functional
Candida orthopsilosis [24] = assay: Antifungal activity against Candida orthopsilosis H10 by CLSI method; assay type: functional; conditions: Lodderomyces orthopsilosis
Candida parapsilosis [25] = assay: Antifungal activity against Candida parapsilosis ATCC 22019 by CLSI method; assay type: functional; conditions: Lodderomyces parapsilosis
[26] = Inhibition of Candida albicans Sc5314 glucan synthase assessed as [3H]UDPG incorporation; outline: as §1
[27] = Inhibition of Candida parapsilosis H4 glucan synthase assessed as [3H]UDPG incorporation; outline: as §1
[28] = Inhibition of Candida glabrata T51916 glucan synthase assessed as [3H]UDPG incorporation; design: species or system Nakaseomyces glabratus; outline: as §1
Saccharomyces cerevisiae [29] = assay: Antifungal activity against Saccharomyces cerevisiae BY4742-FKS1P649A mutant by CLSI method; assay type: functional
Outline: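 Broth microdilution following CLSI M27-A2, run in YPD broth (1% yeast extract, 2% Bacto peptone, 2% dextrose). MICs are geometric means of at least three repetitions on three separate days.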

[30] = Inhibition of Candida orthopsilosis H10 glucan synthase assessed as [3H]UDPG incorporation; outline: as §1
Candida albicans [31] = assay: Antifungal activity against Candida albicans ATCC 36082 by CLSI method; assay type: functional

CC[C@H](C)C[C@H](C)CCCCCCCCC(=O)N[C@H]1C[C@@H](O)[C@@H](NCCN)NC(=O)[C@@H]2[C@@H](O)CCN2C(=O)[C@H]([C@H](O)CCN)NC(=O)[C@H]([C@H](O)[C@@H](O)c2ccc(O)cc2)NC(=O)[C@@H]2C[C@@H](O)CN2C(=O)[C@H]([C@@H](C)O)NC1=O [CASPOFUNGIN]
IC50 [1]: 0.01253 µg/mL (≈ 0.0115 µM)
Ki [1]: 0.00601 µg/mL (≈ 0.0055 µM)
MIC (Candida albicans [2]): 0.4 µg/mL (≈ 0.366 µM)
IC50 [3]: 0.02515 µg/mL (≈ 0.023 µM)
Ki [3]: 0.08045 µg/mL (≈ 0.0736 µM)
MIC (Nakaseomyces glabratus [4]): 2 µg/mL (≈ 1.83 µM)
IC50 [5]: 0.00052 µg/mL (≈ 0.000476 µM)
Ki [5]: 0.00095 µg/mL (≈ 0.000869 µM)
MIC (Candida albicans [6]): 0.2 µg/mL (≈ 0.183 µM)
MIC (Candida metapsilosis [7]): 1 µg/mL (≈ 0.915 µM)
IC50 [8]: 0.02121 µg/mL (≈ 0.0194 µM)
Ki [8]: 0.04799 µg/mL (≈ 0.0439 µM)
IC50 [9]: 0.00312 µg/mL (≈ 0.00285 µM)
MIC (Candida albicans [10]): 4 µg/mL (≈ 3.66 µM)
MIC (Saccharomyces cerevisiae [11]): 0.02 µg/mL (≈ 0.0183 µM)
IC50 [12]: 0.06554 µg/mL (≈ 0.0599 µM)
Ki [12]: 0.18394 µg/mL (≈ 0.168 µM)
IC50 [13]: 0.07526 µg/mL (≈ 0.0688 µM)
Ki [13]: 0.0074 µg/mL (≈ 0.00677 µM)
MIC (Nakaseomyces glabratus [14]): 0.1 µg/mL (≈ 0.0915 µM)
MIC (Candida metapsilosis [15]): 0.79 µg/mL (≈ 0.723 µM)
MIC (Candida parapsilosis [16]): 2.24 µg/mL (≈ 2.05 µM)
IC50 [17]: 1.32867 µg/mL (≈ 1.22 µM)
Ki [17]: 1.215 µg/mL (≈ 1.11 µM)
MIC (Candida orthopsilosis [18]): 0.79 µg/mL (≈ 0.723 µM)
IC50 [19]: 0.07948 µg/mL (≈ 0.0727 µM)
Ki [19]: 0.292 µg/mL (≈ 0.267 µM)
MIC (Candida parapsilosis [20]): 2.24 µg/mL (≈ 2.05 µM)
IC50 [21]: 0.04028 µg/mL (≈ 0.0368 µM)
Ki [21]: 0.0769 µg/mL (≈ 0.0703 µM)
IC50 [22]: 0.0006 µg/mL (≈ 0.000549 µM)
Ki [22]: 0.00046 µg/mL (≈ 0.000421 µM)
MIC (Saccharomyces cerevisiae [23]): 0.03 µg/mL (≈ 0.0274 µM)
MIC (Candida orthopsilosis [24]): 1 µg/mL (≈ 0.915 µM)
MIC (Candida parapsilosis [25]): 1.4 µg/mL (≈ 1.28 µM)
Ki [26]: 0.00297 µg/mL (≈ 0.00272 µM)
IC50 [27]: 0.07919 µg/mL (≈ 0.0724 µM)
Ki [27]: 0.00393 µg/mL (≈ 0.00359 µM)
IC50 [28]: 0.1575 µg/mL (≈ 0.144 µM)
Ki [28]: 0.1945 µg/mL (≈ 0.178 µM)
MIC (Saccharomyces cerevisiae [29]): 0.5 µg/mL (≈ 0.457 µM)
IC50 [30]: 0.05816 µg/mL (≈ 0.0532 µM)
Ki [30]: 0.00429 µg/mL (≈ 0.00392 µM)
MIC (Candida albicans [31]): 0.2 µg/mL (≈ 0.183 µM)

CCCCCOc1ccc(-c2cc(-c3ccc(C(=O)N[C@H]4C[C@@H](O)[C@@H](O)NC(=O)[C@@H]5[C@@H](O)[C@@H](C)CN5C(=O)[C@H]([C@H](O)CC(N)=O)NC(=O)[C@H]([C@H](O)[C@@H](O)c5ccc(O)c(OS(=O)(=O)O)c5)NC(=O)[C@@H]5C[C@@H](O)CN5C(=O)[C@H]([C@@H](C)O)NC4=O)cc3)no2)cc1 [MICAFUNGIN] (X1-[Orn(4R-OH,5R-OH)]T[Hyp][hTyr(3S-OH,4S-OH,3'-OSO3H)][Gln(3R-OH)][Pro(3S-OH,4S-Me)]; lactam 1-C)
IC50 [1]: 0.49363 µg/mL (≈ 0.389 µM)
Ki [1]: 0.261 µg/mL (≈ 0.205 µM)
MIC (Candida albicans [2]): 0.05 µg/mL (≈ 0.0394 µM)
IC50 [3]: 0.11373 µg/mL (≈ 0.0895 µM)
Ki [3]: 0.3825 µg/mL (≈ 0.301 µM)
MIC (Nakaseomyces glabratus [4]): 0.4 µg/mL (≈ 0.315 µM)
IC50 [5]: 0.0102 µg/mL (≈ 0.00803 µM)
Ki [5]: 0.0235 µg/mL (≈ 0.0185 µM)
MIC (Candida albicans [6]): 0.03 µg/mL (≈ 0.0236 µM)
MIC (Candida metapsilosis [7]): 1.59 µg/mL (≈ 1.25 µM)
IC50 [8]: 0.24527 µg/mL (≈ 0.193 µM)
Ki [8]: 0.476 µg/mL (≈ 0.375 µM)
IC50 [9]: 0.00068 µg/mL (≈ 0.000535 µM)
MIC (Candida albicans [10]): 0.25 µg/mL (≈ 0.197 µM)
MIC (Saccharomyces cerevisiae [11]): 0.015 µg/mL (≈ 0.0118 µM)
IC50 [12]: 0.15945 µg/mL (≈ 0.126 µM)
Ki [12]: 0.17901 µg/mL (≈ 0.141 µM)
IC50 [13]: 0.07752 µg/mL (≈ 0.061 µM)
Ki [13]: 0.248 µg/mL (≈ 0.195 µM)
MIC (Nakaseomyces glabratus [14]): 0.06 µg/mL (≈ 0.0472 µM)
MIC (Candida metapsilosis [15]): 1.59 µg/mL (≈ 1.25 µM)
MIC (Candida parapsilosis [16]): 1.12 µg/mL (≈ 0.882 µM)
IC50 [17]: 5.199 µg/mL (≈ 4.09 µM)
Ki [17]: 5.7065 µg/mL (≈ 4.49 µM)
MIC (Candida orthopsilosis [18]): 1.26 µg/mL (≈ 0.992 µM)
IC50 [19]: 0.9431 µg/mL (≈ 0.742 µM)
Ki [19]: 2.59 µg/mL (≈ 2.04 µM)
MIC (Candida parapsilosis [20]): 1.26 µg/mL (≈ 0.992 µM)
IC50 [21]: 0.07032 µg/mL (≈ 0.0554 µM)
Ki [21]: 0.266 µg/mL (≈ 0.209 µM)
IC50 [22]: 0.01888 µg/mL (≈ 0.0149 µM)
Ki [22]: 0.0155 µg/mL (≈ 0.0122 µM)
MIC (Saccharomyces cerevisiae [23]): 0.03 µg/mL (≈ 0.0236 µM)
MIC (Candida orthopsilosis [24]): 0.63 µg/mL (≈ 0.496 µM)
MIC (Candida parapsilosis [25]): 1.6 µg/mL (≈ 1.26 µM)
IC50 [26]: 0.05825 µg/mL (≈ 0.0459 µM)
Ki [26]: 0.0275 µg/mL (≈ 0.0216 µM)
IC50 [27]: 0.34083 µg/mL (≈ 0.268 µM)
Ki [27]: 0.486 µg/mL (≈ 0.383 µM)
IC50 [28]: 0.11235 µg/mL (≈ 0.0884 µM)
Ki [28]: 0.51 µg/mL (≈ 0.401 µM)
MIC (Saccharomyces cerevisiae [29]): 0.5 µg/mL (≈ 0.394 µM)
IC50 [30]: 0.1527 µg/mL (≈ 0.12 µM)
Ki [30]: 0.1775 µg/mL (≈ 0.14 µM)
MIC (Candida albicans [31]): 0.02 µg/mL (≈ 0.0157 µM)
